Results as given in ChEMBL document CHEMBL4732185, “Synthesis, biological evaluation and structure-activity relationship of novel dichloroacetophenones targeting pyruvate dehydrogenase kinases with potent anticancer activity” (Eur J Med Chem, 2021).
Active and inactive are the calls of the source. The calls are words filed in the database; no cut-off is given here.

How the values were obtained:
[1] = test system: A-375; assay: Induction of apoptosis in human A375 cells assessed as necrotic cells at 5 uM after 36 hrs by annexinV-FITC/propidium iodide staining based flow cytometric analysis (reference value: 1.63%); assay type: functional
[2] = test system: PC-3; assay: Antiproliferative activity against human PC3 cells assessed as growth inhibition after 72 hrs by MTT assay; assay type: functional, cell-based; details: Homo sapiens, PC-3, 72 h; read-out: IC50
Procedure, shortened: (§1)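 MTT viability assay. Cancer lines seeded at 3000–6000 cells/well and L02 at 7000 cells/well, cultured overnight, then exposed to a full dose range for 72 h. MTT (0.5 mg/mL) added for 4 h, supernatant removed, formazan dissolved in DMSO, absorbance read at 570 nm. IC50 taken as the mean of three independent experiments. Cells grown in DMEM + 10% FBS, 37 °C, 5% CO2.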

[3] = test system: MCF7; assay: Antiproliferative activity against human MCF7 cells assessed as growth inhibition at 1 uM after 72 hrs by MTT assay relative to control; assay type: functional
Procedure, shortened: (§2)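 Single-concentration MTT screen on MCF-7 and A549 cells grown in DMEM + 10% FBS. Cells at 3000–6000/well, cultured overnight, then given compound in buffer with 1% DMSO for 72 h. MTT (0.5 mg/mL) added for 4 h, formazan dissolved in DMSO, A570 read. Percent inhibition reported as the average ± S.D. of three independent measurements.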

[4] = test system: SH-SY5Y; assay: Antiproliferative activity against human SHSY-5Y cells assessed as growth inhibition after 72 hrs by MTT assay; assay type: functional, cell-based; details: Homo sapiens, SH-SY5Y, 72 h; read-out: IC50; procedure, shortened: as §1
[5] = test system: MCF7; assay: Antiproliferative activity against human MCF7 cells assessed as growth inhibition after 72 hrs by MTT assay; assay type: functional, cell-based; details: Homo sapiens, MCF7, 72 h; read-out: IC50; procedure, shortened: as §1
[6] = test system: A-375; assay: Induction of apoptosis in human A375 cells assessed as necrotic cells at 5 uM after 12 hrs by annexinV-FITC/propidium iodide staining based flow cytometric analysis (reference value: 0.56%); assay type: functional
[7] = test system: A549; assay: Antiproliferative activity against human A549 cells assessed as growth inhibition at 1 uM after 72 hrs by MTT assay relative to control; assay type: functional; procedure, shortened: as §2
[8] = test system: L02; assay: Cytotoxicity against human L02 cells assessed as reduction in cell viability after 72 hrs by MTT assay; assay type: cell-based; details: Homo sapiens, L02, 72 h; read-out: IC50; procedure, shortened: as §1
[9] = test system: A-375; assay: Induction of apoptosis in human A375 cells assessed as early apoptotic cells at 5 uM after 24 hrs by annexinV-FITC/propidium iodide staining based flow cytometric analysis (reference value: 0.87%); assay type: functional
[10] = test system: A-375; assay: Induction of apoptosis in human A375 cells assessed as late apoptotic cells at 5 uM after 36 hrs by annexinV-FITC/propidium iodide staining based flow cytometric analysis (reference value: 1.02%); assay type: functional
[11] = test system: A-375; assay: Induction of apoptosis in human A375 cells assessed as early apoptotic cells at 5 uM after 36 hrs by annexinV-FITC/propidium iodide staining based flow cytometric analysis (reference value: 3.2%); assay type: functional
[12] = test system: HCT-116; assay: Antiproliferative activity against human HCT-116 cells assessed as growth inhibition after 72 hrs by MTT assay; assay type: functional, cell-based; details: Homo sapiens, HCT-116, 72 h; read-out: IC50; procedure, shortened: as §1
[13] = test system: A-375; assay: Induction of apoptosis in human A375 cells assessed as viable cells at 5 uM after 36 hrs by annexinV-FITC/propidium iodide staining based flow cytometric analysis (reference value: 94.15%); assay type: functional; details: read-out: Activity
[14] = test system: A-375; assay: Antiproliferative activity against human A375 cells assessed as growth inhibition after 72 hrs by MTT assay; assay type: functional, cell-based; details: Homo sapiens, A-375, 72 h; read-out: IC50; procedure, shortened: as §1
[15] = test system: A-375; assay: Induction of cell cycle arrest in human A375 cells assessed as accumulation at G1 phase at 5 uM after 24 hrs by propidium iodide staining based flow cytometric analysis (reference value: 52.65%); assay type: functional
[16] = test system: A-375; assay: Induction of cell cycle arrest in human A375 cells assessed as accumulation at G2 phase at 5 uM after 24 hrs by propidium iodide staining based flow cytometric analysis (reference value: 10.02%); assay type: functional
[17] = test system: A-375; assay: Inhibition of PDK in human A375 cells assessed as reduction in phosphorylation of PDC E1alpha at ser293 residues at 5 uM after 24 hrs by Western blot analysis; assay type: cell-based
Procedure, shortened: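 A375 cells in 6-well plates, treated 24 h. Lysed 15 min and spun 12000 rpm at 4 °C for 15 min. Protein equalized by BCA and denatured in SDS buffer at 100 °C for 8 min. Run on SDS-PAGE, transferred to nitrocellulose, blocked in 5% milk 2 h, primary antibody overnight, HRP anti-rabbit IgG 2 h, ECL detection.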

[18] = test system: A549; assay: Antiproliferative activity against human A549 cells assessed as growth inhibition at 10 uM after 72 hrs by MTT assay relative to control; assay type: functional; details: read-out: GI; procedure, shortened: as §2
[19] = test system: A-375; assay: Induction of apoptosis in human A375 cells assessed as viable cells at 5 uM after 12 hrs by annexinV-FITC/propidium iodide staining based flow cytometric analysis (reference value: 97.94%); assay type: functional; details: read-out: Activity
[20] = test system: A-375; assay: Induction of cell cycle arrest in human A375 cells assessed as accumulation at S phase at 5 uM after 24 hrs by propidium iodide staining based flow cytometric analysis (reference value: 37.33%); assay type: functional
[21] = Inhibition of PDK (unknown origin) using RYHGHSMSDP as substrate after 30 mins by Kinase-Glo luminescent assay; set-up: species or system Homo sapiens
[22] = test system: MCF7; assay: Antiproliferative activity against human MCF7 cells assessed as growth inhibition at 10 uM after 72 hrs by MTT assay relative to control; assay type: functional; details: read-out: GI; procedure, shortened: as §2
[23] = test system: A549; assay: Antiproliferative activity against human A549 cells assessed as growth inhibition after 72 hrs by MTT assay; assay type: functional, cell-based; details: Homo sapiens, A549, 72 h; read-out: IC50; procedure, shortened: as §1
[24] = species: Homo sapiens; assay: Inhibition of PDK (unknown origin) using RYHGHSMSDP as substrate at 1 uM after 30 mins by Kinase-Glo luminescent assay
[25] = test system: A-375; assay: Induction of apoptosis in human A375 cells assessed as late apoptotic cells at 5 uM after 24 hrs by annexinV-FITC/propidium iodide staining based flow cytometric analysis (reference value: 0.63%); assay type: functional
[26] = test system: A-375; assay: Induction of apoptosis in human A375 cells assessed as necrotic cells at 5 uM after 24 hrs by annexinV-FITC/propidium iodide staining based flow cytometric analysis (reference value: 0.56%); assay type: functional
[27] = test system: A-375; assay: Induction of apoptosis in human A375 cells assessed as late apoptotic cells at 5 uM after 12 hrs by annexinV-FITC/propidium iodide staining based flow cytometric analysis (reference value: 0.63%); assay type: functional
[28] = test system: A-375; assay: Induction of apoptosis in human A375 cells assessed as viable cells at 5 uM after 24 hrs by annexinV-FITC/propidium iodide staining based flow cytometric analysis (Rvb= 97.94%); assay type: functional; details: read-out: Activity
[29] = test system: A-375; assay: Induction of apoptosis in human A375 cells assessed as early apoptotic cells at 5 uM after 12 hrs by annexinV-FITC/propidium iodide staining based flow cytometric analysis (reference value: 0.87%); assay type: functional
[30] = test system: A549; assay: Antiproliferative activity against human A549 cells assessed as reduction in cell viability after 24 hrs by MTT assay; assay type: functional, cell-based; details: A549, 24 h
[31] = species: Homo sapiens; assay: Inhibition of PDK (unknown origin) using RYHGHSMSDP as substrate at 80 uM after 30 mins by Kinase-Glo luminescent assay

For CC(C)Oc1ccc(C(=O)C(Cl)Cl)cc1[N+](=O)[O-], the Activity [1] was 2.31%, the IC50 [2] was 8.7 µM and the “growth inhibition (GI)” value [3] was “inactive”. For the same compound, the IC50 [4] was 5.6 µM, the IC50 [5] was 7.8 µM and the Activity [6] was 3.77%. The inhibition of growth at 1 µM ([7]; read-out: GI) was 18.7%, the IC50 [8] was 16.9 µM and the Activity [9] was 4.71%. The Activity [10] was 18.83%, the Activity [11] was 6.6% and the IC50 [12] was 6.2 µM. The viability at 5 µM [13] was 68.9%, the IC50 [14] was 4.9 µM and the Activity [15] was 58.34%. For the same compound, the Activity [16] was 11.01%, the inhibition [17] was “Active” and the inhibition of growth at 10 µM [18] was 98.2%. It also gave a viability at 5 µM [19] of 91.1%, an Activity [20] of 30.65% and an EC50 [21] of 0.33 µM. It also gave an inhibition of growth at 10 µM [22] of 73.4%, an IC50 [23] of 3.5 µM and an inhibition [24] of 72.4%. It also gave an Activity [25] of 6.83%, an Activity [26] of 4.29% and an Activity [27] of 2.66%. It also gave a viability at 5 µM [28] of 84.2% and an Activity [29] of 2.43%.

In the case of O=C(c1ccccc1)C(Cl)Cl, the IC50 [2] is reported as 23.1 µM, the “growth inhibition (GI)” value [3] is reported as “inactive” and the IC50 [4] is reported as 17.7 µM. For the same compound, the IC50 [5] was 21.4 µM, the “growth inhibition (GI)” value [7] was “inactive” and the IC50 [8] was 19.7 µM. For the same compound, the IC50 [12] was 12.9 µM, the IC50 [14] was 16.9 µM and the inhibition of growth at 10 µM [18] was 55.2%. For the same compound, the EC50 [21] was over 80 µM, the inhibition of growth at 10 µM [22] was 42.2% and the IC50 [23] was 18.7 µM. The IC50 [30] was 15.9 µM and the inhibition [31] was 36.6%.
